# Experimental data published in ChEMBL document CHEMBL1156597, “Structure-activity relationship of kahalalide F synthetic analogues” (J Med Chem, 2008).
# What was measured:
# DU-145 = assay: Cytotoxicity against human DU145 cells after 48 hrs by SRB assay; assay type: functional, cell-based; settings: Homo sapiens, DU-145, 48 h; for CC50: read-out: LC50 (the source's name)
# In short: (§1)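 Cells grown in RPMI 1640 with 10% FBS and penicillin/streptomycin at 37 °C and 5% CO₂, trypsinized, then seeded at 5 × 10³/well. After 18 h drug-free attachment, samples in DMSO/EtOH/PBS (0.5:0.5:99) were added for 48 h continuous exposure. Cells were fixed with cold TCA (1 h, 4 °C) and stained with SRB (10 min). Tris-solubilized stain read at 490 nm. Triplicate wells, mean ± SD; GI₅₀ derived.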
# LoVo [1] = assay: Cytotoxicity against human LoVo cells after 48 hrs by SRB assay; assay type: functional; settings: for CC50: read-out: LC50 (the source's name)
# LNCaP = assay: Cytotoxicity against human LNcaP cells after 48 hrs by SRB assay; assay type: functional; settings: for CC50: read-out: LC50 (the source's name); in short: as §1
# [2] = Cytotoxicity against human IGROV cells after 48 hrs by SRB assay; assay type: functional; settings: for CC50: read-out: LC50 (the source's name); in short: as §1
# SK-BR-3 = assay: Cytotoxicity against human SKBR3 cells after 48 hrs by SRB assay; assay type: functional; settings: SK-BR-3, 48 h; for CC50: read-out: LC50 (the source's name); for GI50: read-out: GI50; in short: as §1
# HT-29 = assay: Cytotoxicity against human HT29 cells after 48 hrs by SRB assay; assay type: functional, cell-based; settings: Homo sapiens, HT-29, 48 h; for CC50: read-out: LC50 (the source's name); in short: as §1
# PANC-1 = assay: Cytotoxicity against human PANC1 cells after 48 hrs by SRB assay; assay type: functional; settings: PANC-1, 48 h; for CC50: read-out: LC50 (the source's name); in short: as §1
# K562 = assay: Cytotoxicity against human K562 cells after 48 hrs by SRB assay; assay type: functional; settings: K562, 48 h; for CC50: read-out: LC50 (the source's name); in short: as §1
# SK-MEL-28 = assay: Cytotoxicity against human SK-MEL-28 cells after 48 hrs by SRB assay; assay type: functional, cell-based; settings: Homo sapiens, SK-MEL-28, 48 h; for CC50: read-out: LC50 (the source's name); in short: as §1
# A549 = assay: Cytotoxicity against human A549 cells after 48 hrs by SRB assay; assay type: functional, cell-based; settings: Homo sapiens, A549, 48 h; in short: as §1
# LoVo [3] = assay: Cytotoxicity against human doxorubicin resistant LoVo cells after 48 hrs by SRB assay; assay type: functional; settings: for CC50: read-out: LC50 (the source's name); in short: as §1
# [4] = Cytotoxicity against human IGROV-ET cells after 48 hrs by SRB assay; assay type: functional; settings: for CC50: read-out: LC50 (the source's name); in short: as §1
# HeLa = assay: Cytotoxicity against human HeLa cells after 48 hrs by SRB assay; assay type: functional; settings: for CC50: read-out: LC50 (the source's name); in short: as §1
# [5] = Cytotoxicity against human HeLa-APL cells after 48 hrs by SRB assay; assay type: functional; in short: as §1
compound,measurement,setting,value
C/C=C1\NC(=O)[C@H](Cc2ccccc2)NC(=O)[C@@H](C(C)C)NC(=O)[C@@H]([C@H](C)CC)NC(=O)[C@H](NC(=O)[C@H](NC(=O)[C@H](CCCN)NC(=O)[C@H]2CCCN2C(=O)[C@H](NC(=O)[C@@H](NC(=O)[C@@H](NC(=O)[C@H](NC(=O)CCCC(C)C)C(C)C)[C@@H](C)O)C(C)C)C(C)C)[C@H](C)CC)[C@@H](C)OC(=O)[C@H](C(C)C)NC1=O,CC50,DU-145,10600 nM
same,CC50,LoVo [1],5540 nM
same,GI50,LNCaP,19300 nM
same,TGI,LNCaP,20300 nM
same,CC50,LNCaP,4920 nM
same,TGI,[2],106000 nM
same,GI50,[2]; read-out: GI50,73200 nM
same,CC50,[2],72400 nM
same,CC50,SK-BR-3,1690 nM
same,CC50,HT-29,3790 nM
same,CC50,PANC-1,8900 nM
same,CC50,K562,4420 nM
same,CC50,SK-MEL-28,1770 nM
same,LC50,A549,1920 nM
same,GI50,LoVo [3],6030 nM
same,TGI,LoVo [3],7370 nM
same,CC50,LoVo [3],4080 nM
same,TGI,[4],4480 nM
same,GI50,[4]; read-out: GI50,3760 nM
same,CC50,[4],2130 nM
same,CC50,HeLa,1910 nM
same,LC50 (concentration giving 50% net cell kill),[5],2360 nM
C/C=C1\NC(=O)[C@H](Cc2ccccc2)NC(=O)[C@@H](CCC2CCCCC2)NC(=O)[C@@H](CCC2CCCCC2)NC(=O)[C@H](NC(=O)[C@@H](CCC2CCCCC2)NC(=O)[C@H](CCCN)NC(=O)[C@H]2CCCN2C(=O)[C@H](NC(=O)[C@@H](NC(=O)[C@@H](NC(=O)[C@H](NC(=O)CCCC(C)C)C(C)C)[C@@H](C)O)C(C)C)C(C)C)[C@H](C)OC(=O)[C@H](C(C)C)NC1=O,GI50,DU-145,125 nM
same,GI50,DU-145; read-out: GI50,148 nM
same,CC50,DU-145,104 nM
same,GI50,LoVo [1],282 nM
same,TGI,LoVo [1],274 nM
same,CC50,LoVo [1],264 nM
same,GI50,LNCaP,304 nM
same,TGI,LNCaP,415 nM
same,CC50,LNCaP,633 nM
same,GI50,[2],139 nM
same,GI50,[2]; read-out: GI50,214 nM
same,CC50,[2],161 nM
same,TGI,SK-BR-3,201 nM
same,GI50,SK-BR-3,249 nM
same,CC50,SK-BR-3,87.8 nM
same,GI50,HT-29,359 nM
same,TGI,HT-29,339 nM
same,CC50,HT-29,320 nM
same,GI50,PANC-1,1320 nM
same,TGI,PANC-1,1380 nM
same,CC50,PANC-1,1450 nM
same,GI50,K562,363 nM
same,TGI,K562,630 nM
same,CC50,K562,980 nM
same,GI50,SK-MEL-28,159 nM
same,GI50,SK-MEL-28; read-out: GI50,174 nM
same,CC50,SK-MEL-28,144 nM
same,GI50,A549,173 nM
same,LC50,A549,222 nM
same,GI50,A549; read-out: GI50,161 nM
same,CC50,LoVo [3],27.4 nM
same,GI50,[4],227 nM
same,GI50,[4]; read-out: GI50,255 nM
same,CC50,[4],55 nM
same,GI50,HeLa,255 nM
same,TGI,HeLa,361 nM
same,CC50,HeLa,586 nM
same,GI50,[5],233 nM
same,LC50 (concentration giving 50% net cell kill),[5],573 nM
same,TGI,[5],3400 nM
C/C=C1\NC(=O)[C@H](Cc2ccccc2)NC(=O)[C@@H](C(C)C)NC(=O)[C@@H]([C@H](C)CC)NC(=O)[C@H](NC(=O)[C@H](NC(=O)[C@H](CCCN)NC(=O)[C@H]2CCCN2C(=O)[C@H](NC(=O)[C@@H](NC(=O)[C@@H](NC(=O)[C@H](NC(=O)CC[C@@H](C)[C@H]2CC[C@H]3[C@@H]4CC[C@@H]5C[C@H](OC(=O)C(F)(F)F)CC[C@]5(C)[C@H]4CC[C@]23C)C(C)C)[C@@H](C)O)C(C)C)C(C)C)[C@H](C)CC)[C@H](C)OC(=O)[C@H](C(C)C)NC1=O,GI50,DU-145,524 nM
same,GI50,DU-145; read-out: GI50,394 nM
same,CC50,DU-145,568 nM
same,GI50,LoVo [1],340 nM
same,TGI,LoVo [1],374 nM
same,CC50,LoVo [1],795 nM
same,GI50,LNCaP,851 nM
same,TGI,LNCaP,912 nM
same,CC50,LNCaP,980 nM
same,GI50,[2],500 nM
same,GI50,[2]; read-out: GI50,375 nM
same,CC50,[2],404 nM
same,TGI,SK-BR-3,166 nM
same,GI50,SK-BR-3,118 nM
same,CC50,SK-BR-3,233 nM
same,GI50,HT-29,387 nM
same,TGI,HT-29,450 nM
same,CC50,HT-29,761 nM
same,GI50,PANC-1,1640 nM
same,TGI,PANC-1,1440 nM
same,CC50,PANC-1,1440 nM
same,GI50,K562,967 nM
same,TGI,K562,795 nM
same,CC50,K562,1170 nM
same,GI50,SK-MEL-28,190 nM
same,GI50,SK-MEL-28; read-out: GI50,209 nM
same,CC50,SK-MEL-28,172 nM
same,GI50,A549,949 nM
same,LC50,A549,851 nM
same,GI50,A549; read-out: GI50,1060 nM
same,GI50,LoVo [3],227 nM
same,TGI,LoVo [3],220 nM
same,CC50,LoVo [3],211 nM
same,GI50,[4],406 nM
same,GI50,[4]; read-out: GI50,352 nM
same,CC50,[4],468 nM
same,GI50,HeLa,1070 nM
same,TGI,HeLa,978 nM
same,CC50,HeLa,886 nM
same,GI50,[5],1040 nM
same,LC50 (concentration giving 50% net cell kill),[5],638 nM
same,TGI,[5],802 nM
